Test results published in ChEMBL document CHEMBL2029237, “Melanin-concentrating hormone receptor 1 antagonists. Synthesis and structure-activity relationships of novel 3-(aminomethyl)quinolines” (J Med Chem, 2012).
≈ marks a conversion by molar mass, not a printed value.

Legend:
[1] = target: T1, Melanin-concentrating hormone receptor 1 (Homo sapiens, UniProt Q99705); experiment: Displacement of [125I]MCH from human MCHR1 expressed in CHO cells after 1 hr by scintillation counting; assay type: cell-based
Procedure, shortened: (§1)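 CHO cell membranes stably expressing human or rat MCHR1 incubated 1 h at room temperature with [125I]MCH(4−19) and compound at various concentrations. Filtration through GF/C glass filters, bound radioactivity counted by scintillation. IC50 from one experiment in duplicate.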

[2] = Solubility of the compound in JP2 solution at 10 mM; assay type: physicochemical
Procedure, shortened: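 The 10 mM DMSO solution of compound was added to JP2 until opalescence appeared.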

[3] = target: T2, 5-hydroxytryptamine receptor 2C (Homo sapiens, UniProt P28335); experiment: Displacement of [3H]mesulergine from human 5HT2C receptor expressed in CHO cells after 1 hr by scintillation counting; assay type: cell-based
T2 sequence (P28335 whole entry): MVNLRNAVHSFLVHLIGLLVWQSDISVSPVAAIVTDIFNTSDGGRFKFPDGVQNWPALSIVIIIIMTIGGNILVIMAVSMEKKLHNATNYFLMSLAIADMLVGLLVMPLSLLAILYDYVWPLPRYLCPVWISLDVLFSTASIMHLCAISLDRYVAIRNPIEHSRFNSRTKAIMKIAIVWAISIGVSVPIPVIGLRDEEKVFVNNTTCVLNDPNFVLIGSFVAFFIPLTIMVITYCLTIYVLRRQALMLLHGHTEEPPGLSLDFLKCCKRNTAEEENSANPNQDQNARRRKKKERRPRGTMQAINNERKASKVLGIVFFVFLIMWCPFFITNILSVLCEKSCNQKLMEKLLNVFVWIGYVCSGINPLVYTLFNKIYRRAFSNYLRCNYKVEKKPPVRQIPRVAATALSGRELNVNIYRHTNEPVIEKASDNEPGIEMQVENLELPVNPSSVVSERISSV
Procedure, shortened: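 Membranes from CHO cells stably expressing human 5-HT2c incubated 1 h at room temperature with [3H]mesulergine and compound at various concentrations. Terminated by GF/C filtration, filter radioactivity counted by scintillation. IC50 from one experiment in duplicate.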

[4] = target: T1, Melanin-concentrating hormone receptor 1; experiment: Antagonist activity at human MCHR1 expressed in CHO cells assessed as inhibition of MCH-induced [3H]arachidonic acid release […] by liquid scintillation counting; assay type: functional, cell-based; conditions: in the assay text read “45 mins” for “16 hrs”
Procedure, shortened: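 Human MCHR1-CHO cells seeded at 50 000/well, cultured 1 day, then loaded with [3H]arachidonic acid (0.2 μCi/well) for 16 h. Washed with DMEM containing 20 mM HEPES pH 7.4 and 0.2% BSA. Compound preincubated 30 min at 37 °C, MCH added, 45 min incubation, medium radioactivity by liquid scintillation.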

[5] = tested on: Rattus norvegicus; experiment: Antiobesity activity in high-fat diet fed Fischer 344 rat DIO model assessed as inhibition of food intake at 1 mg/kg, po after 17 hrs; assay type: functional; conditions: Fischer 344, 17 h
Procedure, shortened: (§2)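 Male F344/Jcl rats, 52 weeks old, fed high-fat diet from 5 weeks of age, housed singly and acclimated to oral water dosing; grouped by overnight food intake and body weight. Single oral dose at 15:00 as 0.5% methylcellulose suspension, 2 mL/kg, six rats per group; vehicle controls. Cumulative food intake at 6 and 17 h; percent inhibition versus control, mean ± SD.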

[6] = tested on: Rattus norvegicus; experiment: Antiobesity activity in high-fat diet fed Fischer 344 rat DIO model assessed as inhibition of food intake at 1 mg/kg, po after 6 hrs; assay type: functional; conditions: Fischer 344, 6 h; procedure, shortened: as §2
[7] = tested on: Rattus norvegicus; experiment: Antiobesity activity in high-fat diet fed Fischer 344 rat DIO model assessed as inhibition of food intake at 10 mg/kg, po after 6 hrs; assay type: functional; conditions: Fischer 344, 6 h
Procedure, shortened: (§3)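 Male 52-week-old F344/Jcl rats on high-fat diet from 5 weeks of age, housed singly, grouped by overnight food intake and body weight. Oral dosing at 15:00 in 0.5% methylcellulose suspension, 2 mL/kg, against vehicle controls; six rats per group.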

[8] = tested on: Rattus norvegicus; experiment: Antiobesity activity in high-fat diet fed Fischer 344 rat DIO model assessed as inhibition of food intake at 10 mg/kg, po after 17 hrs; assay type: functional; conditions: Fischer 344, 17 h; procedure, shortened: as §3
[9] = tested on: Brain; experiment: AUC in Fischer 344 rat brain at 1 mg/kg, po; assay type: ADME, organism-based; design: dose 1 mg/kg, route oral; conditions: in vivo
[10] = tested on: Mus musculus; experiment: Antiobesity activity in MCHR1-deficient mouse assessed as inhibition of food intake at 3 mg/kg, po qd for 2 days; assay type: functional; conditions: 48 h
Procedure, shortened: (§4)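 Male MCHR1-deficient mice and wild-type littermates, 34 weeks old, on high-fat diet from 5 weeks of age, housed singly. Grouped by food intake days −5 to −1 and day −1 body weight. Oral dosing at 16:00 on days 0 and 1 in 0.5% methylcellulose suspension, 10 mL/kg, against vehicle controls; six mice per group.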

[11] = tested on: Rattus norvegicus; experiment: Antiobesity activity in high-fat diet fed Fischer 344 rat DIO model assessed as inhibition of food intake at 3 mg/kg, po after 6 hrs; assay type: functional; conditions: Fischer 344, 6 h; procedure, shortened: as §3
[12] = Tmax in Fischer 344 rat brain at 1 mg/kg, po; assay type: ADME, organism-based; design: dose 1 mg/kg, route oral
[13] = Cmax in Fischer 344 rat brain at 1 mg/kg, po; assay type: ADME, organism-based; design: dose 1 mg/kg, route oral
[14] = Total clearance in Fischer 344 rat at 0.3 mg/kg, iv; assay type: ADME, organism-based; design: dose 0.3 mg/kg, route intravenous; conditions: in vivo
[15] = AUC in Fischer 344 rat at 1 mg/kg, po; assay type: ADME, organism-based; design: dose 1 mg/kg, route oral; conditions: plasma
[16] = tested on: Mus musculus; experiment: Antiobesity activity in MCHR1-deficient mouse assessed as inhibition of food intake at 10 mg/kg, po qd for 2 days; assay type: functional; conditions: 48 h; procedure, shortened: as §4
[17] = Volume of distribution at the steady state in Fischer 344 rat at 0.3 mg/kg, iv; assay type: ADME, organism-based; design: dose 0.3 mg/kg, route intravenous; conditions: in vivo, read-out: Vdss
[18] = tested on: Rattus norvegicus; experiment: Antiobesity activity in po dosed high-fat diet fed Fischer 344 rat DIO model assessed as inhibition of food intake after 17 hrs; assay type: functional, organism-based; procedure, shortened: as §3
[19] = target: Melanin-concentrating hormone receptor 1 (Rattus norvegicus, UniProt P97639); experiment: Displacement of [125I]MCH from rat MCHR1 expressed in CHO cells after 1 hr by scintillation counting; assay type: cell-based; procedure, shortened: as §1
[20] = Tmax in Fischer 344 rat at 1 mg/kg, po; assay type: ADME, organism-based; design: dose 1 mg/kg, route oral; conditions: in vivo
[21] = tested on: Mus musculus; experiment: Antiobesity activity in high-fat diet given wild type mouse assessed as inhibition of food intake at 3 mg/kg, po qd for 2 days; assay type: functional; conditions: 48 h; procedure, shortened: as §4
[22] = Half life in Fischer 344 rat at 0.3 mg/kg, iv; assay type: ADME, organism-based; design: dose 0.3 mg/kg, route intravenous; conditions: in vivo
[23] = tested on: Mus musculus; experiment: Antiobesity activity in high-fat diet given wild type mouse assessed as inhibition of food intake at 10 mg/kg, po qd for 2 days; assay type: functional; conditions: 48 h; procedure, shortened: as §4
[24] = tested on: Rattus norvegicus; experiment: Antiobesity activity in high-fat diet fed Fischer 344 rat DIO model assessed as inhibition of food intake at 3 mg/kg, po after 17 hrs; assay type: functional; conditions: Fischer 344, 17 h; procedure, shortened: as §3
[25] = Cmax in Fischer 344 rat at 1 mg/kg, po; assay type: ADME, organism-based; design: dose 1 mg/kg, route oral; conditions: in vivo
[26] = Bioavailability in Fischer 344 rat; assay type: ADME, organism-based; conditions: in vivo

T1 sequence (Q99705 whole entry): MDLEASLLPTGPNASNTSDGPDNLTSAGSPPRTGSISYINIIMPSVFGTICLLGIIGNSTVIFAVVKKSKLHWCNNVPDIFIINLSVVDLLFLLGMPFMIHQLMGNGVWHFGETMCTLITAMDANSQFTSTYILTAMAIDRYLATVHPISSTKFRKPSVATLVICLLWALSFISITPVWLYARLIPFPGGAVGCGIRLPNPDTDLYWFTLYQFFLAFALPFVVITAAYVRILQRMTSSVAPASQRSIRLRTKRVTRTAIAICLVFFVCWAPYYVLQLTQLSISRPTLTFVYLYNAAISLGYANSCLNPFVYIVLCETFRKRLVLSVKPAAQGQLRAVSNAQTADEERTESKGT
Sequence of Melanin-concentrating hormone receptor 1 (Rattus norvegicus, UniProt P97639) (P97639 whole entry): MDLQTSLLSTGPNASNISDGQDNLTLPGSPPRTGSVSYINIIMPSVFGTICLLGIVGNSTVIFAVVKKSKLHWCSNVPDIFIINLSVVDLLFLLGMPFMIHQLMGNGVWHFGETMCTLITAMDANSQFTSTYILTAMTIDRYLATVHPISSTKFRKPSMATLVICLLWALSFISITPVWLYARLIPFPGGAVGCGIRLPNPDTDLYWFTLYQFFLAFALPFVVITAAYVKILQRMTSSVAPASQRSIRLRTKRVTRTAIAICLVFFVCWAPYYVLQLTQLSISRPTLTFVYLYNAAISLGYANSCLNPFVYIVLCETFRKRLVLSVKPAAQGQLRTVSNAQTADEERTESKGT

**Q.** What does the source list for `O=C(Nc1ccc2cc(CN3CCCC3)ccc2c1)c1ccc(-c2ccc(F)cc2)cc1`?
**A.** IC50 [1]: 0.76 nM; solubility [2]: 0.11 µg/mL (≈ 0.259 µM); IC50 [3]: 120 nM; IC50 [4]: 9 nM

**Q.** With `COc1c(NC(=O)c2ccc(-c3ccc(F)cc3)cc2)ccc2cc(CN3CCCC3)cnc12` as the molecule, how does the IC50 [1] read?
**A.** 110 nM

**Q.** What does the source list for `O=C(Nc1ccc2cc(CN3CCCC3)cnc2c1)c1ccc(-c2ccccc2)cc1`?
**A.** IC50 [1]: 13 nM; IC50 [3]: 310 nM

**Q.** Which IC50 [1] does the source give for `O=C(Nc1ccc2cc(CN3CCCC3)cnc2c1)N1CCC(c2ccc(F)cc2)CC1` here?
**A.** 35 nM

**Q.** Which inhibition in vivo at 1 mg/kg [5] does the source give for `CC(C)CC(N(C)C)C1(c2ccc(Cl)cc2)CCC1` (configuration not stated) [SIBUTRAMINE] here?
**A.** 25.8%

**Q.** And the inhibition in vivo at 1 mg/kg [6]?
**A.** 34.6%

**Q.** Which results are given for `O=C(Nc1cc2ncc(CN3CCCC3)cc2cc1Cl)c1ccc(-c2ccc(F)cc2)cc1`?
**A.** IC50 [1]: 1.4 nM; IC50 [3]: 240 nM; IC50 [4]: 12 nM

**Q.** For `Cc1c(NC(=O)c2ccc(-c3ccc(F)cc3)cc2)ccc2cc(CN3CCCC3)cnc12`, which inhibition in vivo at 10 mg/kg [7] is on record?
**A.** 55.7%

**Q.** And the inhibition in vivo at 10 mg/kg [8]?
**A.** 45.8%

**Q.** What about the IC50 [1] of the same molecule?
**A.** 0.54 nM

**Q.** And the AUC [9]?
**A.** 9343 ng·h/g

**Q.** And the inhibition in vivo at 1 mg/kg [5]?
**A.** 15.5%

**Q.** What about the inhibition in vivo at 3 mg/kg [10] of the same molecule?
**A.** 4.1%

**Q.** And the inhibition in vivo at 3 mg/kg [11]?
**A.** 36.7%

**Q.** And the Tmax [12]?
**A.** 8 h

**Q.** What about the Cmax [13] of the same molecule?
**A.** 610 ng/g

**Q.** What about the clearance [14] of the same molecule?
**A.** 40 mL/min/kg

**Q.** What about the AUC [15] of the same molecule?
**A.** 160 ng·h/mL

**Q.** And the IC50 [3]?
**A.** > 1000 nM

**Q.** And the inhibition in vivo at 10 mg/kg [16]?
**A.** 5.7%

**Q.** What about the inhibition in vivo at 1 mg/kg [6] of the same molecule?
**A.** 18.8%

**Q.** And the Vd [17]?
**A.** 20 L/kg

**Q.** And the inhibition [18]?
**A.** Dose-dependent effect

**Q.** What about the IC50 [19] of the same molecule?
**A.** 1.7 nM

**Q.** And the IC50 [4]?
**A.** 2.8 nM

**Q.** And the Tmax [20]?
**A.** 4 h

**Q.** And the inhibition in vivo at 3 mg/kg [21]?
**A.** 10.2%

**Q.** And the half-life [22]?
**A.** 7.7 h

**Q.** What about the inhibition in vivo at 10 mg/kg [23] of the same molecule?
**A.** 13.2%

**Q.** What about the inhibition in vivo at 3 mg/kg [24] of the same molecule?
**A.** 28.9%

**Q.** And the Cmax [25]?
**A.** 9 ng/mL

**Q.** What about the bioavailability [26] of the same molecule?
**A.** 39%

**Q.** Which IC50 [1] does the source give for `O=C(Nc1ccc2cc(CN3CCCC3)cnc2c1)c1ccc(-c2ccc(F)cc2)nc1` here?
**A.** 25 nM

**Q.** And the IC50 [3]?
**A.** 830 nM

**Q.** With `COc1ccc(-c2ccc(C(=O)Nc3ccc4cc(CN5CCCC5)cnc4c3)cc2)cc1` as the molecule, how does the IC50 [1] read?
**A.** 3.7 nM

**Q.** And the IC50 [3]?
**A.** > 1000 nM

**Q.** What does the source list for `COc1ccc(-c2ccc(C(=O)Nc3ccc4cc(CN5CCCC5)cnc4c3C)cc2)cc1`?
**A.** IC50 [1]: 0.53 nM; IC50 [3]: > 1000 nM; IC50 [4]: 4.3 nM

**Q.** What does the source list for `O=C(Nc1ccc2cc(CN3CCCC3)cnc2c1)N1CCC(c2ccc(Cl)cc2)CC1`?
**A.** IC50 [1]: 6.6 nM; IC50 [3]: 55 nM

**Q.** What does the source list for `O=C(Nc1ccc2nc(CN3CCCC3)ccc2c1)c1ccc(-c2ccc(F)cc2)cc1`?
**A.** IC50 [1]: 2.7 nM; IC50 [3]: 36 nM; IC50 [4]: 40 nM

**Q.** For `O=C(Nc1ccc2cc(CN3CCCC3)cnc2c1)c1ccc(-c2ccc(Cl)cc2)nc1`, which IC50 [1] is on record?
**A.** 4.1 nM

**Q.** And the IC50 [3]?
**A.** 930 nM

**Q.** What about the IC50 [4] of the same molecule?
**A.** 14 nM

**Q.** For `COc1ccc(C2CCN(C(=O)Nc3ccc4cc(CN5CCCC5)cnc4c3)CC2)cc1`, which IC50 [1] is on record?
**A.** 48 nM

**Q.** Which results are given for `Cc1c(NC(=O)c2ccc(-c3ccc(Cl)cc3)cc2)ccc2cc(CN3CCCC3)cnc12`?
**A.** IC50 [1]: 0.36 nM; IC50 [3]: > 1000 nM; IC50 [4]: 7.6 nM
